Assay results reported in ChEMBL document CHEMBL4270568, “Identification, structural modification, and dichotomous effects on human immunodeficiency virus type 1 (HIV-1) replication of ingenane esters from Euphorbia kansui” (Eur J Med Chem, 2018).
Active and inactive are the calls of the source. The rule behind the calls is not given here.

system: Human immunodeficiency virus 1; experiment: Reactivation of latent HIV1 infected in human U1 cells assessed as increase in p24 production after 72 hrs by ELISA; type: functional, organism-based; conditions: Human immunodeficiency virus 1, U1, 72 h
Method in brief: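 Latently infected U1 cells (2×10⁵ cells/mL) incubated with various compound concentrations at 37 °C for 72 h. Culture supernatant p24 is measured by ELISA. EC50 = concentration activating p24 production by 50%, fitted by non-linear regression.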

First: CC1=C[C@]23C(=O)[C@@H](C=C(CO)[C@@H](O)[C@]2(O)[C@H]1OC(=O)c1ccc2ccccc2c1)[C@H]1[C@@H](C[C@H]3C)C1(C)C
Second: C/C=C(/C)C(=O)O[C@H]1C(C)=C[C@]23C(=O)[C@@H](C=C(CO)[C@@H](O)[C@]12O)[C@H]1[C@@H](C[C@H]3C)C1(C)C [INGENOL MEBUTATE]
The EC50 of the first is 1.8-fold lower: 2.4 nM for the first, 4.2 nM for the second. The first is the more potent here.

system: Human immunodeficiency virus 1; experiment: Reactivation of latent HIV1 infected in human J-Lat A2 cells assessed as increase in GFP expression at 10 to 50 nM after 72 hrs by flow cytometric method; type: functional, organism-based; conditions: not given
Method in brief: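 J-Lat (A2) cells (1×10⁶ cells/well) incubated with various concentrations of latency reversing agents at 37 °C for 72 h. GFP-expressing cells are quantified by flow cytometry.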

With `CC1=C[C@]23C(=O)[C@@H](C=C(CO)[C@@H](O)[C@]2(O)[C@H]1OC(=O)c1ccc2ccccc2c1)[C@H]1[C@@H](C[C@H]3C)C1(C)C` the Activity was “Active”.
With `C/C=C(/C)C(=O)O[C@H]1C(C)=C[C@]23C(=O)[C@@H](C=C(CO)[C@@H](O)[C@]12O)[C@H]1[C@@H](C[C@H]3C)C1(C)C` [INGENOL MEBUTATE] the Activity was “Active”.

system: Human immunodeficiency virus 1; experiment: Potency index, ratio AZT EC50 to test compound EC50 for Human immunodeficiency virus 1 NL4-3 infected in human MT4 cells; type: functional; conditions: not given

In the case of `CC1=C[C@]23C(=O)[C@@H](C=C(CO)[C@@H](O)[C@]2(O)[C@H]1OC(=O)c1ccc2ccccc2c1)[C@H]1[C@@H](C[C@H]3C)C1(C)C`, the “Ratio EC50” value is reported as 10.

system: MT4; experiment: Cytotoxicity against human MT4 cells after 3 days by CytoTox-Glo assay; type: cell-based; conditions: mt4, 72 h
Method in brief: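 MT4 cells cultured for 3 days with various compound concentrations. Cytotoxicity is read by CytoTox-Glo following the manufacturer's protocol. CC50 = concentration causing 50% reduction of cell viability.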

`C/C=C/C(=O)O[C@H]1C(C)=C[C@]23C(=O)[C@@H](C=C(C)[C@@H](O)[C@]12O)[C@H]1[C@@H](C[C@H]3C)C1(C)C` and `C/C=C/C(=O)O[C@@H]1C(C)=C[C@@H]2C(=O)[C@]3(C=C(C)[C@H](O)[C@@]13O)[C@H](C)C[C@@H]1[C@H]2C1(C)C` cannot be ordered by CC50: greater than 10000 nM for the first, greater than 10000 nM for the second.

`CC1=C[C@]23C(=O)[C@@H](C=C(CO)[C@@H](O)[C@]2(O)[C@H]1OC(=O)c1ccc2ccccc2c1)[C@H]1[C@@H](C[C@H]3C)C1(C)C` and `CC1=C[C@@H]2C(=O)[C@]3(C=C(C)[C@H](OC(=O)c4ccc5ccccc5c4)[C@@]3(O)[C@@H]1O)[C@H](C)C[C@@H]1[C@H]2C1(C)C` cannot be ordered by CC50: greater than 8000 nM for the first, greater than 8200 nM for the second.

`CC(=O)OCC1=C[C@@H]2C(=O)[C@]3(C=C(C)[C@H](O)[C@@]3(O)[C@@H]1O)[C@H](C)C[C@@H]1[C@H]2C1(C)C` and `CC1=C[C@]23C(=O)[C@@H](C=C(CO)[C@@H](O)[C@]2(O)[C@H]1O)[C@H]1[C@@H](C[C@H]3C)C1(C)C` [INGENOL] cannot be ordered by CC50: greater than 10300 nM for the first, greater than 11500 nM for the second.

`COc1ccc(C(=O)O[C@H]2C(C)=C[C@]34C(=O)[C@@H](C=C(C)[C@@H](O)[C@]23O)[C@H]2[C@@H](C[C@H]4C)C2(C)C)cc1` and `COc1ccc(C(=O)O[C@@H]2C(C)=C[C@@H]3C(=O)[C@]4(C=C(C)[C@H](O)[C@@]24O)[C@H](C)C[C@@H]2[C@H]3C2(C)C)cc1` cannot be ordered by CC50: greater than 8600 nM for the first, greater than 8600 nM for the second.

`CC1=C[C@@H]2C(=O)[C@]3(C=C(C)[C@H](OC(=O)/C=C/c4ccccc4)[C@@]3(O)[C@@H]1O)[C@H](C)C[C@@H]1[C@H]2C1(C)C` and `CCCCCCCC(=O)O[C@H]1C(C)=C[C@]23C(=O)[C@@H](C=C(C)[C@@H](O)[C@]12O)[C@H]1[C@@H](C[C@H]3C)C1(C)C` cannot be ordered by CC50: greater than 8700 nM for the first, greater than 8700 nM for the second.

For `C/C=C(/C)C(=O)O[C@H]1C(C)=C[C@]23C(=O)[C@@H](C=C(CO)[C@@H](O)[C@]12O)[C@H]1[C@@H](C[C@H]3C)C1(C)C` [INGENOL MEBUTATE], the CC50 was greater than 9300 nM.

system: not listed separately; experiment: Cytotoxicity against human U937 cells after 3 days by CytoTox-Glo assay; type: cell-based, U-937; conditions: not given
Method in brief: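 U937 cytotoxicity is run by the same method as for MT4: 3-day culture with various compound concentrations, CytoTox-Glo read-out, and CC50 taken as 50% reduction of viability.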

`CC1=C[C@]23C(=O)[C@@H](C=C(CO)[C@@H](O)[C@]2(O)[C@H]1OC(=O)c1ccc2ccccc2c1)[C@H]1[C@@H](C[C@H]3C)C1(C)C` showed a CC50 at 72 h greater than 20000 nM.

system: not listed separately; experiment: Selectivity index, ratio of CC50 for human MT4 cells to EC50 for Human immunodeficiency virus 1 NL4-3 infected in human MT4 cells; type: toxicity, cell-based; conditions: read-out: Ratio CC50/EC50
Method in brief: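 SI = CC50/EC50. CC50 is from a 3-day CytoTox-Glo assay on MT4 cells. EC50 is from MT4 cells infected with 50 TCID50/well NL4-3 Nanoluc-sec and given graded compound, with supernatant luciferase read on day 3 as 50% reduction.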

`C/C=C/C(=O)O[C@H]1C(C)=C[C@]23C(=O)[C@@H](C=C(C)[C@@H](O)[C@]12O)[C@H]1[C@@H](C[C@H]3C)C1(C)C` and `C/C=C/C(=O)O[C@@H]1C(C)=C[C@@H]2C(=O)[C@]3(C=C(C)[C@H](O)[C@@]13O)[C@H](C)C[C@@H]1[C@H]2C1(C)C` cannot be ordered by selectivity ratio: greater than 17 for the first, greater than 16 for the second.

`CC1=C[C@]23C(=O)[C@@H](C=C(CO)[C@@H](O)[C@]2(O)[C@H]1OC(=O)c1ccc2ccccc2c1)[C@H]1[C@@H](C[C@H]3C)C1(C)C` and `CC1=C[C@@H]2C(=O)[C@]3(C=C(C)[C@H](OC(=O)c4ccc5ccccc5c4)[C@@]3(O)[C@@H]1O)[C@H](C)C[C@@H]1[C@H]2C1(C)C` cannot be ordered by selectivity ratio: greater than 6150 for the first, greater than 543 for the second.

`CC(=O)OCC1=C[C@@H]2C(=O)[C@]3(C=C(C)[C@H](O)[C@@]3(O)[C@@H]1O)[C@H](C)C[C@@H]1[C@H]2C1(C)C` and `CC1=C[C@]23C(=O)[C@@H](C=C(CO)[C@@H](O)[C@]2(O)[C@H]1O)[C@H]1[C@@H](C[C@H]3C)C1(C)C` [INGENOL] cannot be ordered by selectivity ratio: greater than 10 for the first, greater than 10 for the second.

`COc1ccc(C(=O)O[C@H]2C(C)=C[C@]34C(=O)[C@@H](C=C(C)[C@@H](O)[C@]23O)[C@H]2[C@@H](C[C@H]4C)C2(C)C)cc1` and `COc1ccc(C(=O)O[C@@H]2C(C)=C[C@@H]3C(=O)[C@]4(C=C(C)[C@H](O)[C@@]24O)[C@H](C)C[C@@H]2[C@H]3C2(C)C)cc1` cannot be ordered by selectivity ratio: greater than 64 for the first, greater than 20 for the second.

`CC1=C[C@@H]2C(=O)[C@]3(C=C(C)[C@H](OC(=O)/C=C/c4ccccc4)[C@@]3(O)[C@@H]1O)[C@H](C)C[C@@H]1[C@H]2C1(C)C` and `CCCCCCCC(=O)O[C@H]1C(C)=C[C@]23C(=O)[C@@H](C=C(C)[C@@H](O)[C@]12O)[C@H]1[C@@H](C[C@H]3C)C1(C)C` cannot be ordered by selectivity ratio: greater than 45 for the first, greater than 59.9 for the second.

`C/C=C(/C)C(=O)O[C@H]1C(C)=C[C@]23C(=O)[C@@H](C=C(CO)[C@@H](O)[C@]12O)[C@H]1[C@@H](C[C@H]3C)C1(C)C` [INGENOL MEBUTATE] gave a selectivity ratio greater than 2070.

system: Human immunodeficiency virus 1; experiment: Antiviral activity against Human immunodeficiency virus 1 NL4-3 infected in human MT4 cells measured on day 3 post infection by Nano-Glo luciferase reporter gene assay; type: functional, organism-based; conditions: Human immunodeficiency virus 1, NL4-3, MT4, 72 h
Method in brief: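 HIV-1 NL4-3 Nanoluc-sec reporter virus at 50 TCID50/well infects MT4 cells (1 × 10⁵ cells/mL) in the presence of graded compound concentrations. On day 3 post-infection, supernatant is assayed for secreted NanoLuc luciferase.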

`C/C=C/C(=O)O[C@H]1C(C)=C[C@]23C(=O)[C@@H](C=C(C)[C@@H](O)[C@]12O)[C@H]1[C@@H](C[C@H]3C)C1(C)C` and `C/C=C/C(=O)O[C@@H]1C(C)=C[C@@H]2C(=O)[C@]3(C=C(C)[C@H](O)[C@@]13O)[C@H](C)C[C@@H]1[C@H]2C1(C)C` are within 1.5-fold of each other in EC50: 600 nM for the first, 630 nM for the second.

First: CC1=C[C@]23C(=O)[C@@H](C=C(CO)[C@@H](O)[C@]2(O)[C@H]1OC(=O)c1ccc2ccccc2c1)[C@H]1[C@@H](C[C@H]3C)C1(C)C
Second: CC1=C[C@@H]2C(=O)[C@]3(C=C(C)[C@H](OC(=O)c4ccc5ccccc5c4)[C@@]3(O)[C@@H]1O)[C@H](C)C[C@@H]1[C@H]2C1(C)C
The EC50 of the first is 12-fold lower: 1.3 nM for the first, 15.1 nM for the second.

Going from `CC(=O)OCC1=C[C@@H]2C(=O)[C@]3(C=C(C)[C@H](O)[C@@]3(O)[C@@H]1O)[C@H](C)C[C@@H]1[C@H]2C1(C)C` to `CC1=C[C@]23C(=O)[C@@H](C=C(CO)[C@@H](O)[C@]2(O)[C@H]1O)[C@H]1[C@@H](C[C@H]3C)C1(C)C` [INGENOL], the EC50 rises from 1080 nM to greater than 11500 nM.

Compared with `COc1ccc(C(=O)O[C@H]2C(C)=C[C@]34C(=O)[C@@H](C=C(C)[C@@H](O)[C@]23O)[C@H]2[C@@H](C[C@H]4C)C2(C)C)cc1`, `COc1ccc(C(=O)O[C@@H]2C(C)=C[C@@H]3C(=O)[C@]4(C=C(C)[C@H](O)[C@@]24O)[C@H](C)C[C@@H]2[C@H]3C2(C)C)cc1` is 3.2-fold higher in EC50: 134 nM for the first, 434 nM for the second. The first is the more potent here.

`CC1=C[C@@H]2C(=O)[C@]3(C=C(C)[C@H](OC(=O)/C=C/c4ccccc4)[C@@]3(O)[C@@H]1O)[C@H](C)C[C@@H]1[C@H]2C1(C)C` and `CCCCCCCC(=O)O[C@H]1C(C)=C[C@]23C(=O)[C@@H](C=C(C)[C@@H](O)[C@]12O)[C@H]1[C@@H](C[C@H]3C)C1(C)C` are within 1.5-fold of each other in EC50: 188 nM for the first, 145 nM for the second.

For `C/C=C(/C)C(=O)O[C@H]1C(C)=C[C@]23C(=O)[C@@H](C=C(CO)[C@@H](O)[C@]12O)[C@H]1[C@@H](C[C@H]3C)C1(C)C` [INGENOL MEBUTATE], the EC50 was 4.5 nM.
